Experimental data as given in ChEMBL document CHEMBL5126577, “Discovery of honokiol thioethers containing 1,3,4-oxadiazole moieties as potential α-glucosidase and SARS-CoV-2 entry inhibitors” (Bioorg Med Chem, 2022).

Test system: SARS-CoV-2
Assay: Antiviral activity against pseudovirus SARS-CoV-2 spike protein infected in HEK-293T cells overexpressing ACE2 assessed as inhibition on pseudovirus infection incubated for 52 hrs by luminescence based microplate reader analysis
Assay type: functional, organism-based
Conditions: Severe acute respiratory syndrome coronavirus 2, HEK-293T
In short: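 HEK-293T-ACE2h cells were pre-incubated with compound in DMEM for 2 h, then inoculated with luciferase-reporter spike pseudovirus plus 2-fold compound for about 2 h at 37 °C. The inoculum was replaced with fresh DMEM and cells were kept 48 h at 37 °C, then lysed. Luciferase luminescence was read, with virus-only cells set as 100%, and IC50 was computed.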

| SMILES | IC50 [µM] |
| --- | --- |
| C=CCc1cc(CSc2nnc(-c3ccccc3F)o2)c(O)c(-c2ccc(O)c(CC=C)c2)c1 | > 100 |
| C=CCc1cc(-c2cc(CC=C)c3oc(SCc4nnc(-c5cccc(Cl)c5)o4)nc3c2)c2oc(SCc3nnc(-c4cccc(Cl)c4)o3)nc2c1 | > 100 |
| C=CCc1cc(-c2cc(CC=C)c3oc(SCc4nnc(-c5ccccc5F)o4)nc3c2)c2oc(SCc3nnc(-c4ccccc4F)o3)nc2c1 | > 100 |
| C=CCc1cc(-c2cc(CC=C)c3oc(SCc4nnc(-c5ccccc5C)o4)nc3c2)c2oc(SCc3nnc(-c4ccccc4C)o3)nc2c1 | > 100 |
| C=CCc1cc(-c2cc(CC=C)c3oc(SCc4nnc(-c5ccc(C)cc5)o4)nc3c2)c2oc(SCc3nnc(-c4ccc(C)cc4)o3)nc2c1 | > 100 |
| C=CCc1cc(-c2cc(CC=C)c3oc(SCc4nnc(-c5cccc(F)c5)o4)nc3c2)c2oc(SCc3nnc(-c4cccc(F)c4)o3)nc2c1 | > 100 |
| C=CCc1cc(-c2cc(CC=C)c3oc(SCc4nnc(-c5ccc(Cl)cc5)o4)nc3c2)c2oc(SCc3nnc(-c4ccc(Cl)cc4)o3)nc2c1 | > 100 |
| C=CCc1cc(-c2cc(CC=C)c3oc(SCc4nnc(-c5ccc(Br)cc5)o4)nc3c2)c2oc(SCc3nnc(-c4ccc(Br)cc4)o3)nc2c1 | > 100 |
| C=CCc1cc(-c2cc(CC=C)c3oc(SCc4nnc(-c5cccc(OC)c5)o4)nc3c2)c2oc(SCc3nnc(-c4cccc(OC)c4)o3)nc2c1 | > 100 |
| C=CCc1cc(-c2cc(CC=C)c3oc(SCc4nnc(-c5ccccc5)o4)nc3c2)c2oc(SCc3nnc(-c4ccccc4)o3)nc2c1 | > 100 |
| C=CCc1cc(-c2cc(CC=C)c3oc(SCc4nnc(-c5ccc(F)cc5)o4)nc3c2)c2oc(SCc3nnc(-c4ccc(F)cc4)o3)nc2c1 | > 100 |
| C=CCc1cc(CSc2nnc(-c3cccnc3)o2)c(O)c(-c2ccc(O)c(CC=C)c2)c1 | 45.6 |
| C=CCc1cc(-c2cc(CC=C)c3oc(SCc4nnc(-c5cccc(Br)c5)o4)nc3c2)c2oc(SCc3nnc(-c4cccc(Br)c4)o3)nc2c1 | > 100 |
| C=CCc1cc(-c2cc(CC=C)c3oc(SCc4nnc(-c5ccc(OC)cc5)o4)nc3c2)c2oc(SCc3nnc(-c4ccc(OC)cc4)o3)nc2c1 | > 100 |
| C=CCc1cc(-c2cc(CC=C)c3oc(SCc4nnc(-c5ccccc5OC)o4)nc3c2)c2oc(SCc3nnc(-c4ccccc4OC)o3)nc2c1 | > 100 |
| C=CCc1cc(-c2cc(CC=C)c3oc(SCc4nnc(-c5ccccc5Cl)o4)nc3c2)c2oc(SCc3nnc(-c4ccccc4Cl)o3)nc2c1 | 84.4 |
| C=CCc1cc(-c2cc(CC=C)c3oc(SCc4nnc(-c5cccc(C)c5)o4)nc3c2)c2oc(SCc3nnc(-c4cccc(C)c4)o3)nc2c1 | > 100 |
| C=CCc1cc(CSc2nnc(-c3ccccc3Cl)o2)c(O)c(-c2ccc(O)c(CC=C)c2)c1 | 85.2 |
| C=CCc1cc(CSc2nnc(-c3ccccc3)o2)c(O)c(-c2ccc(O)c(CC=C)c2)c1 | 17 |
| C=CCc1cc(CSc2nnc(-c3ccccc3C)o2)c(O)c(-c2ccc(O)c(CC=C)c2)c1 | > 100 |
| C=CCc1cc(-c2cc(CC=C)c3oc(SCc4nnc(-c5ccccc5Br)o4)nc3c2)c2oc(SCc3nnc(-c4ccccc4Br)o3)nc2c1 | > 100 |
| C=CCc1ccc(O)c(-c2ccc(O)c(CC=C)c2)c1 [HONOKIOL] | > 50 |
